# Columns and labels:
# [1] = tested on: Peptostreptococcus anaerobius; assay: Antimicrobial activity against Peptostreptococcus anaerobius assessed as percent susceptible isolates after 48 hrs by agar dilution method; type: functional
# Method in brief: (§1)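 CLSI agar dilution on recent Korean clinical anaerobe isolates. Inoculum 10^5 CFU per spot by replicator. Plates incubated in an anaerobic chamber at 37°C for 48 h. For piperacillin plus tazobactam, tazobactam was held constant at 4 μg/ml. Resistance and susceptibility rates derived from MICs.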
# [2] = tested on: Bacteroides thetaiotaomicron; assay: Antimicrobial activity against Bacteroides thetaiotaomicron after 48 hrs by agar dilution method; type: functional
# Method in brief: (§2)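 MICs on clinical anaerobe isolates by the CLSI agar dilution method. Inoculum of 10^5 CFU applied with a Steers replicator. Plates incubated 48 h at 37°C in an anaerobic chamber.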
# Bacteroides fragilis [3] = assay: Antimicrobial activity against Bacteroides fragilis assessed as percent susceptible isolates after 48 hrs by agar dilution method; type: functional
# Bacteroides ovatus [4] = assay: Antimicrobial activity against Bacteroides ovatus assessed as percent resistant isolates after 48 hrs by agar dilution method; type: functional; method in brief: as §1
# Bifidobacterium sp. [5] = assay: Antimicrobial activity against Bifidobacterium sp. assessed as percent resistant isolates after 48 hrs by agar dilution method; type: functional; method in brief: as §1
# Eggerthella lenta = assay: Antimicrobial activity against Eubacterium lentum after 48 hrs by agar dilution method; type: functional
# Method in brief: (§3)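 CLSI agar dilution (M11-A7); inoculum 10^5 CFU applied by replicator; plates incubated anaerobically 48 h at 37°C. For piperacillin-tazobactam, tazobactam held constant at 4 μg/ml.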
# Bacteroides ovatus [6] = assay: Antimicrobial activity against Bacteroides ovatus assessed as percent susceptible isolates after 48 hrs by agar dilution method; type: functional
# Prevotella intermedia = assay: Antimicrobial activity against Prevotella intermedia assessed as percent resistant isolates after 48 hrs by agar dilution method; type: functional; method in brief: as §1
# Prevotella buccae [7] = assay: Antimicrobial activity against Prevotella buccae after 48 hrs by agar dilution method; type: functional; conditions: Segatella buccae; method in brief: as §3
# Fusobacterium varium = assay: Antimicrobial activity against Fusobacterium varium after 48 hrs by agar dilution method; type: functional; method in brief: as §3
# [8] = tested on: Porphyromonas asaccharolytica; assay: Antimicrobial activity against Porphyromonas asaccharolytica after 48 hrs by agar dilution method; type: functional; method in brief: as §3
# Bifidobacterium sp. [9] = assay: Antimicrobial activity against Bifidobacterium sp. after 48 hrs by agar dilution method; type: functional; method in brief: as §2
# Schaalia odontolytica [10] = assay: Antimicrobial activity against Actinomyces odontolyticus assessed as percent resistant isolates after 48 hrs by agar dilution method; type: functional; method in brief: as §1
# Fusobacterium necrogenes = assay: Antimicrobial activity against Fusobacterium necrogenes after 48 hrs by agar dilution method; type: functional; method in brief: as §3
# [11] = tested on: Bifidobacterium adolescentis; assay: Antimicrobial activity against Bifidobacterium adolescentis assessed as percent susceptible isolates after 48 hrs by agar dilution method; type: functional
# Fusobacterium nucleatum = assay: Antimicrobial activity against Fusobacterium nucleatum after 48 hrs by agar dilution method; type: functional; method in brief: as §3
# Anaerococcus prevotii [12] = assay: Antimicrobial activity against Anaerococcus prevotii assessed as percent resistant isolates after 48 hrs by agar dilution method; type: functional; method in brief: as §1
# Clostridioides difficile [13] = assay: Antimicrobial activity against Clostridium difficile assessed as percent resistant isolates after 48 hrs by agar dilution method; type: functional
# [14] = tested on: Parabacteroides distasonis; assay: Antimicrobial activity against Bacteroides distasonis assessed as percent susceptible isolates after 48 hrs by agar dilution method; type: functional
# [15] = tested on: Bacteroides thetaiotaomicron; assay: Antimicrobial activity against Bacteroides thetaiotaomicron assessed as percent resistant isolates after 48 hrs by agar dilution method; type: functional; method in brief: as §1
# Prevotella bivia = assay: Antimicrobial activity against Prevotella bivia assessed as percent resistant isolates after 48 hrs by agar dilution method; type: functional; method in brief: as §1
# Bacteroides fragilis [16] = assay: Antimicrobial activity against Bacteroides fragilis after 48 hrs by agar dilution method; type: functional; method in brief: as §2
# Hoylesella oralis [17] = assay: Antimicrobial activity against Prevotella oralis after 48 hrs by agar dilution method; type: functional; method in brief: as §3
# Anaerococcus prevotii [18] = assay: Antimicrobial activity against Anaerococcus prevotii assessed as percent susceptible isolates after 48 hrs by agar dilution method; type: functional
# Hoylesella oralis [19] = assay: Antimicrobial activity against Prevotella oralis assessed as percent susceptible isolates after 48 hrs by agar dilution method; type: functional
# Method in brief: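 CLSI agar dilution MIC testing of clinical isolates. 10^5 CFU spotted by replicator, plates incubated 48 h at 37°C in an anaerobic chamber. Susceptibility rates derived from the MICs.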
# Schaalia meyeri = assay: Antimicrobial activity against Actinomyces meyeri assessed as percent susceptible isolates after 48 hrs by agar dilution method; type: functional
# Bacteroides caccae = assay: Antimicrobial activity against Bacteroides caccae assessed as percent resistant isolates after 48 hrs by agar dilution method; type: functional; method in brief: as §1
# [20] = tested on: Bifidobacterium adolescentis; assay: Antimicrobial activity against Bifidobacterium adolescentis assessed as percent resistant isolates after 48 hrs by agar dilution method; type: functional; method in brief: as §1
# Actinomyces naeslundii [21] = assay: Antimicrobial activity against Actinomyces naeslundii assessed as percent susceptible isolates after 48 hrs by agar dilution method; type: functional
# Schaalia odontolytica [22] = assay: Antimicrobial activity against Actinomyces odontolyticus after 48 hrs by agar dilution method; type: functional; method in brief: as §2
# [23] = tested on: Peptoniphilus asaccharolyticus; assay: Antimicrobial activity against Peptoniphilus asaccharolyticus assessed as percent resistant isolates after 48 hrs by agar dilution method; type: functional; method in brief: as §1
# Prevotella buccae [24] = assay: Antimicrobial activity against Prevotella buccae assessed as percent resistant isolates after 48 hrs by agar dilution method; type: functional, Segatella buccae; method in brief: as §1
# Clostridioides difficile [25] = assay: Antimicrobial activity against Clostridium difficile assessed as percent susceptible isolates after 48 hrs by agar dilution method; type: functional
# Actinomyces israelii [26] = assay: Antimicrobial activity against Actinomyces israelii assessed as percent susceptible isolates after 48 hrs by agar dilution method; type: functional
# Finegoldia magna [27] = assay: Antimicrobial activity against Finegoldia magna assessed as percent susceptible isolates after 48 hrs by agar dilution method; type: functional; method in brief: as §3
# [28] = tested on: Peptoniphilus asaccharolyticus; assay: Antimicrobial activity against Peptoniphilus asaccharolyticus assessed as percent susceptible isolates after 48 hrs by agar dilution method; type: functional; method in brief: as §3
# Eubacterium sp. [29] = assay: Antimicrobial activity against Eubacterium sp. assessed as percent susceptible isolates after 48 hrs by agar dilution method; type: functional; method in brief: as §3
# Bifidobacterium sp. [30] = assay: Antimicrobial activity against Bifidobacterium sp. assessed as percent susceptible isolates after 48 hrs by agar dilution method; type: functional; method in brief: as §3
# Actinomyces israelii [31] = assay: Antimicrobial activity against Actinomyces israelii assessed as percent resistant isolates after 48 hrs by agar dilution method; type: functional; method in brief: as §1
# Eubacterium sp. [32] = assay: Antimicrobial activity against Eubacterium sp. assessed as percent resistant isolates after 48 hrs by agar dilution method; type: functional; method in brief: as §1
# Actinomyces naeslundii [33] = assay: Antimicrobial activity against Actinomyces naeslundii after 48 hrs by agar dilution method; type: functional; method in brief: as §2
# [34] = tested on: Peptostreptococcus anaerobius; assay: Antimicrobial activity against Peptostreptococcus anaerobius after 48 hrs by agar dilution method; type: functional; method in brief: as §3
# [35] = tested on: Parabacteroides distasonis; assay: Antimicrobial activity against Bacteroides distasonis assessed as percent resistant isolates after 48 hrs by agar dilution method; type: functional; method in brief: as §1
# Parvimonas micra = assay: Antimicrobial activity against Peptostreptococcus micros after 48 hrs by agar dilution method; type: functional; method in brief: as §3
# Schaalia odontolytica [36] = assay: Antimicrobial activity against Actinomyces odontolyticus assessed as percent susceptible isolates after 48 hrs by agar dilution method; type: functional
# Anaerococcus prevotii [37] = assay: Antimicrobial activity against Anaerococcus prevotii after 48 hrs by agar dilution method; type: functional; method in brief: as §2
# Phocaeicola vulgatus = assay: Antimicrobial activity against Bacteroides vulgatus assessed as percent resistant isolates after 48 hrs by agar dilution method; type: functional; method in brief: as §1
# Finegoldia magna [38] = assay: Antimicrobial activity against Finegoldia magna assessed as percent resistant isolates after 48 hrs by agar dilution method; type: functional; method in brief: as §1
smiles,measurement,setting,value
C[C@@H](O)[C@H]1C(=O)N2C(C(=O)O)=C(S[C@@H]3CN[C@H](C(=O)N(C)C)C3)[C@H](C)[C@H]12 [MEROPENEM],Activity,[1],100%
same,MIC50,[2],0.25 µg/mL
same,MIC90,[2],2 µg/mL
same,Activity,Bacteroides fragilis [3],92%
same,Activity,Bacteroides ovatus [4],0%
same,Activity,Bifidobacterium sp. [5],8%
same,MIC50,Eggerthella lenta,0.125 µg/mL
same,MIC90,Eggerthella lenta,2 µg/mL
same,Activity,Bacteroides ovatus [6],98%
same,Activity,Prevotella intermedia,0%
same,MIC50,Prevotella buccae [7],0.125 µg/mL
same,MIC90,Prevotella buccae [7],0.5 µg/mL
same,MIC,Fusobacterium varium,0.008 µg/mL
same,MIC,[8],0.008 µg/mL
same,MIC50,Bifidobacterium sp. [9],0.125 µg/mL
same,MIC90,Bifidobacterium sp. [9],2 µg/mL
same,Activity,Schaalia odontolytica [10],8%
same,MIC,Fusobacterium necrogenes,0.008 µg/mL
same,Activity,[11],92%
same,MIC,Fusobacterium nucleatum,0.008 µg/mL
same,Activity,Anaerococcus prevotii [12],0%
same,Activity,Clostridioides difficile [13],0%
same,Activity,[14],98%
same,Activity,[15],0%
same,Activity,Prevotella bivia,0%
same,MIC50,Bacteroides fragilis [16],0.125 µg/mL
same,MIC90,Bacteroides fragilis [16],4 µg/mL
same,MIC50,Hoylesella oralis [17],0.125 µg/mL
same,MIC90,Hoylesella oralis [17],0.5 µg/mL
same,Activity,Anaerococcus prevotii [18],100%
same,Activity,Hoylesella oralis [19],100%
same,Activity,Schaalia meyeri,92%
same,Activity,Bacteroides caccae,0%
same,Activity,[20],0%
same,Activity,Actinomyces naeslundii [21],92%
same,MIC50,Schaalia odontolytica [22],0.125 µg/mL
same,MIC90,Schaalia odontolytica [22],2 µg/mL
same,Activity,[23],0%
same,Activity,Prevotella buccae [24],0%
same,Activity,Clostridioides difficile [25],100%
same,Activity,Actinomyces israelii [26],92%
same,Activity,Finegoldia magna [27],100%
same,Activity,[28],100%
same,Activity,Eubacterium sp. [29],92%
same,Activity,Bifidobacterium sp. [30],92%
same,Activity,Actinomyces israelii [31],8%
same,Activity,Eubacterium sp. [32],8%
same,MIC50,Actinomyces naeslundii [33],0.125 µg/mL
same,MIC90,Actinomyces naeslundii [33],2 µg/mL
same,MIC,[34],0.01 µg/mL
same,MIC50,[34],0.25 µg/mL
same,MIC90,[34],4 µg/mL
same,Activity,[35],0%
same,MIC,Parvimonas micra,0.01 µg/mL
same,MIC50,Parvimonas micra,0.25 µg/mL
same,MIC90,Parvimonas micra,4 µg/mL
same,Activity,Schaalia odontolytica [36],92%
same,MIC50,Anaerococcus prevotii [37],0.06 µg/mL
same,MIC90,Anaerococcus prevotii [37],0.125 µg/mL
same,Activity,Phocaeicola vulgatus,0%
same,Activity,Finegoldia magna [38],0%
CO[C@@]1(NC(=O)Cc2cccs2)C(=O)N2C(C(=O)O)=C(COC(N)=O)CS[C@@H]21 [CEFOXITIN],Activity,[1],100%
same,MIC50,[2],32 µg/mL
same,MIC90,[2],32 µg/mL
same,Activity,Bacteroides fragilis [3],79%
same,Activity,Bacteroides ovatus [4],7%
same,Activity,Bifidobacterium sp. [5],0%
same,MIC50,Eggerthella lenta,2 µg/mL
same,MIC90,Eggerthella lenta,16 µg/mL
same,Activity,Bacteroides ovatus [6],25%
same,Activity,Prevotella intermedia,0%
same,MIC50,Prevotella buccae [7],1 µg/mL
same,MIC90,Prevotella buccae [7],32 µg/mL
same,MIC,Fusobacterium varium,0.06 µg/mL
same,MIC,[8],0.06 µg/mL
same,MIC50,Bifidobacterium sp. [9],2 µg/mL
same,MIC90,Bifidobacterium sp. [9],16 µg/mL
same,Activity,Schaalia odontolytica [10],0%
same,MIC,Fusobacterium necrogenes,0.06 µg/mL
same,Activity,[11],92%
same,MIC,Fusobacterium nucleatum,0.06 µg/mL
same,Activity,Anaerococcus prevotii [12],0%
same,Activity,Clostridioides difficile [13],100%
same,Activity,[14],25%
same,Activity,[15],7%
same,Activity,Prevotella bivia,0%
same,MIC50,Bacteroides fragilis [16],16 µg/mL
same,MIC90,Bacteroides fragilis [16],32 µg/mL
same,MIC50,Hoylesella oralis [17],1 µg/mL
same,MIC90,Hoylesella oralis [17],32 µg/mL
same,Activity,Anaerococcus prevotii [18],100%
same,Activity,Hoylesella oralis [19],89%
same,Activity,Schaalia meyeri,92%
same,Activity,Bacteroides caccae,7%
same,Activity,[20],0%
same,Activity,Actinomyces naeslundii [21],92%
same,MIC50,Schaalia odontolytica [22],2 µg/mL
same,MIC90,Schaalia odontolytica [22],16 µg/mL
same,Activity,[23],0%
same,Activity,Prevotella buccae [24],0%
same,Activity,Clostridioides difficile [25],0%
same,Activity,Actinomyces israelii [26],92%
same,Activity,Finegoldia magna [27],100%
same,Activity,[28],100%
same,Activity,Eubacterium sp. [29],92%
same,Activity,Bifidobacterium sp. [30],92%
same,Activity,Actinomyces israelii [31],0%
same,Activity,Eubacterium sp. [32],0%
same,MIC50,Actinomyces naeslundii [33],2 µg/mL
same,MIC90,Actinomyces naeslundii [33],16 µg/mL
same,MIC50,[34],1 µg/mL
same,MIC90,[34],16 µg/mL
same,Activity,[35],7%
same,MIC50,Parvimonas micra,1 µg/mL
same,MIC90,Parvimonas micra,16 µg/mL
same,Activity,Schaalia odontolytica [36],92%
same,MIC50,Anaerococcus prevotii [37],0.5 µg/mL
same,MIC90,Anaerococcus prevotii [37],1 µg/mL
same,Activity,Phocaeicola vulgatus,7%
same,Activity,Finegoldia magna [38],0%
